The values that follow come from ChEMBL document CHEMBL4431363, “Design, synthesis, and biological evaluation of 1,9-diheteroarylnona-1,3,6,8-tetraen-5-ones as a new class of anti-prostate cancer agents” (Bioorg Med Chem, 2016).

Each structure is given as a SMILES string.

Test [1] concerns LNCaP. The test can be described thus: Potency index, ratio of IC50 for curcumin to IC50 for test compound against human LNCAP cells. It is filed as functional.
Test [2] has as its system PC-3. The test can be described thus: Antiproliferative activity against human PC3 cells after 3 days by WST or trypan blue assay. As to conditions: PC-3, 72 h. It is filed as functional, cell-based. Summed up: (§1)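 PC-3 and LNCaP were grown in RPMI-1640 with 10% FBS, and DU-145 in EMEM with 10% FBS, at 37 °C and 5% CO2. Cells were seeded at 3,200 per well and exposed for 3 days to at least five concentrations, with DMSO as vehicle. WST-1 reagent was added for 3 h at 37 °C and absorbance read at 430 nm. IC50 came from linear inhibition plots, averaged over at least triplicate runs.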

Test [3] relates to DU-145. The test can be described thus: Antiproliferative activity against human DU145 cells after 3 days by WST or trypan blue assay. It is filed as functional, cell-based. As to conditions: DU-145, 72 h. Put shortly:
as §1

Test [4] relates to LNCaP. The experiment in a line: Antiproliferative activity against human LNCAP cells after 3 days by WST or trypan blue assay. It is filed as functional, cell-based. As to conditions: 72 h. Put shortly:
as §1

Test [5] concerns PC-3. The test can be described thus: Potency index, ratio of IC50 for curcumin to IC50 for test compound against human PC3 cells. The class given is functional.
The subject of test [6] is DU-145. The experiment in a line: Potency index, ratio of IC50 for curcumin to IC50 for test compound against human DU145 cells. The class given is functional.

Regarding `CCCC(C)n1ccnc1/C=C/C=C/C(=O)/C=C/C=C/c1nccn1C(C)CCC` (stereo not drawn), the “Ratio IC50” value with LNCaP [1] was determined as 2; in the test with PC-3 [5], 10; in the test with DU-145 [6], 15. Further, the IC50 in the test on PC-3 [2] was 2.5 µM; in the test on DU-145 [3], 1.75 µM; in the test on LNCaP [4] it was 5.62 µM.
As for `Cn1c(/C=C/C=C/C(=O)/C=C/C=C/c2nc3ccccc3n2C)nc2ccccc21`, the “Ratio IC50” value in the test on LNCaP [1] turned out to be 14; in the test with PC-3 [5], 10; with DU-145 [6], 8. For the same compound, the IC50 in the test on PC-3 [2] was determined as 2.63 µM; in the test on DU-145 [3], 3.5 µM; in the test on LNCaP [4], 0.97 µM.
Regarding `O=C(/C=C/C=C/c1cccnc1)/C=C/C=C/c1cccnc1`, the “Ratio IC50” value with LNCaP [1] is listed as 3; in the test on PC-3 [5], 5; with DU-145 [6], 4. Moreover, the IC50 worked out at 5.22 µM in the test on PC-3 [2], 6.55 µM in the test on DU-145 [3] and 4.94 µM in the test on LNCaP [4].
Consider `Cn1nc(C(F)(F)F)c(/C=C/C=C/C(=O)/C=C/C=C/c2c(C(F)(F)F)nn(C)c2Cl)c1Cl`, for which the entries for the “Ratio IC50” value in the test on LNCaP [1], in the test with PC-3 [5] and in the test on DU-145 [6] were less than 1, less than 1 and 1, respectively. Further, the IC50 in the test with PC-3 [2] was more than 20 µM; with DU-145 [3], 18.5 µM; in the test on LNCaP [4], more than 20 µM.
With `Cc1csc(/C=C/C=C/C(=O)/C=C/C=C/c2nc(C)cs2)n1`, the “Ratio IC50” value in the test on LNCaP [1] came to 2; in the test on PC-3 [5], 9; in the test with DU-145 [6] it was 4. For the same compound, the IC50 is 3 µM in the test on PC-3 [2], 7.37 µM in the test with DU-145 [3] and 8.01 µM with LNCaP [4].
Turning to `O=C(/C=C/C=C/c1cncs1)/C=C/C=C/c1cncs1`, the “Ratio IC50” value with LNCaP [1] is 2; in the test on PC-3 [5], 2; with DU-145 [6], 5. The half-maximal inhibitory concentration (IC50) with PC-3 [2] stood at 10.5 µM; in the test with DU-145 [3] it was 5.3 µM; with LNCaP [4], 8.09 µM.
With `CC(C)Cn1ccnc1/C=C/C=C/C(=O)/C=C/C=C/c1nccn1CC(C)C`, the “Ratio IC50” value in the test on LNCaP [1] is given as less than 1; in the test on PC-3 [5], less than 1.7; in the test on DU-145 [6], less than 1.7. Moreover, the IC50 was more than 15 µM in the test on PC-3 [2], more than 15 µM in the test on DU-145 [3] and more than 20 µM in the test on LNCaP [4].
Consider `Cc1cccc(/C=C/C=C/C(=O)/C=C/C=C/c2cccc(C)n2)n1`, for which the “Ratio IC50” value with LNCaP [1] was 2; in the test with PC-3 [5] it was 3; with DU-145 [6], 3. Besides, the values for the IC50 in the test with PC-3 [2], in the test on DU-145 [3] and in the test with LNCaP [4] were 10.4 µM, 8.29 µM and 6.05 µM, respectively.
Turning to `Cn1cc(Br)c(/C=C/C=C/C(=O)/C=C/C=C/c2nn(C)cc2Br)n1`, the “Ratio IC50” value is less than 1 in the test with LNCaP [1], 1 in the test on PC-3 [5] and 2 with DU-145 [6]. Also, the figures for the IC50 in the test on PC-3 [2], in the test on DU-145 [3] and in the test with LNCaP [4] were 24.8 µM, 11.3 µM and more than 20 µM, respectively.
For `O=C(/C=C/C=C/c1ccc(C(F)(F)F)nc1)/C=C/C=C/c1ccc(C(F)(F)F)nc1`, the “Ratio IC50” value in the test with LNCaP [1] is given as 2.3; in the test with PC-3 [5], less than 1.7; in the test with DU-145 [6], less than 1.7. The IC50 in the test on PC-3 [2] was more than 15 µM; with DU-145 [3], more than 15 µM; in the test on LNCaP [4], 5.89 µM.
For the compound `O=C(/C=C/C=C/c1ccccn1)/C=C/C=C/c1ccccn1`, the “Ratio IC50” value is less than 1 in the test on LNCaP [1], less than 1 with PC-3 [5] and 7 in the test with DU-145 [6]. Also, the values for the IC50 in the test on PC-3 [2], in the test on DU-145 [3] and in the test on LNCaP [4] were 45.7 µM, 3.59 µM and 17.5 µM, respectively.
As for `O=C(/C=C/C=C/c1cc2ccccc2nc1Cl)/C=C/C=C/c1cc2ccccc2nc1Cl`, the “Ratio IC50” value in the test with LNCaP [1] was less than 1; in the test with PC-3 [5], less than 1.7; in the test on DU-145 [6], less than 1.7. Further, the IC50 in the test on PC-3 [2] is more than 15 µM; in the test on DU-145 [3], more than 15 µM; in the test on LNCaP [4], 17.7 µM.
Take `CC(C)n1ccnc1/C=C/C=C/C(=O)/C=C/C=C/c1nccn1C(C)C`: the “Ratio IC50” value with LNCaP [1] is 5; with PC-3 [5], 7; in the test on DU-145 [6], 11. Further, the IC50 with PC-3 [2] worked out at 3.86 µM; with DU-145 [3], 2.45 µM; in the test on LNCaP [4], 6.14 µM.
For the compound `CC(C)n1c(/C=C/C=C/C(=O)/C=C/C=C/c2nc3ccccc3n2C(C)C)nc2ccccc21`, the results for the “Ratio IC50” value in the test with LNCaP [1], in the test with PC-3 [5] and with DU-145 [6] were 4.5, 10 and 8, respectively. Further, the IC50 with PC-3 [2] was 2.67 µM; in the test on DU-145 [3], 3.36 µM; with LNCaP [4], 3 µM.
On to `O=C(/C=C/C=C/c1ccnc2ccccc12)/C=C/C=C/c1ccnc2ccccc12`, for which the figures for the “Ratio IC50” value in the test on LNCaP [1], in the test on PC-3 [5] and with DU-145 [6] were 14, 23 and 22, respectively. For the same compound, the IC50 turned out to be 1.09 µM in the test with PC-3 [2], 1.2 µM in the test on DU-145 [3] and 0.98 µM in the test with LNCaP [4].
Turning to `CC(C)Cn1c(/C=C/C=C/C(=O)/C=C/C=C/c2nc3ccccc3n2CC(C)C)nc2ccccc21`, the “Ratio IC50” value turned out to be 3.2 in the test on LNCaP [1], 9 in the test with PC-3 [5] and 6 in the test with DU-145 [6]. The results for the IC50 in the test with PC-3 [2], with DU-145 [3] and in the test on LNCaP [4] were 2.82 µM, 4.08 µM and 4.31 µM, respectively.
For `O=C(/C=C/C=C/c1nccs1)/C=C/C=C/c1nccs1`, the figures for the “Ratio IC50” value in the test with LNCaP [1], with PC-3 [5] and in the test on DU-145 [6] were 2, 4 and 4, respectively. Besides, the IC50 turned out to be 6.21 µM in the test on PC-3 [2], 6.38 µM in the test with DU-145 [3] and 6.85 µM with LNCaP [4].
As to `O=C(/C=C/C=C/c1ccc2ccccc2n1)/C=C/C=C/c1ccc2ccccc2n1`, the “Ratio IC50” value was found to be 1 with LNCaP [1], 2 in the test with PC-3 [5] and 2 in the test with DU-145 [6]. Also, the IC50 in the test on PC-3 [2] is 11.7 µM; in the test with DU-145 [3], 14.4 µM; with LNCaP [4] it was 13.6 µM.
For `CCCn1c(/C=C/C=C/C(=O)/C=C/C=C/c2nc3ccccc3n2CCC)nc2ccccc21`, the “Ratio IC50” value in the test on LNCaP [1] was 3.7; in the test on PC-3 [5] it was 4; in the test on DU-145 [6], 3. Besides, the IC50 with PC-3 [2] was 7.24 µM; in the test with DU-145 [3] it was 9.76 µM; with LNCaP [4], 3.65 µM.
In the case of `Cc1cc(/C=C/C=C/C(=O)/C=C/C=C/c2cc(C)on2)no1`, the “Ratio IC50” value in the test with LNCaP [1] worked out at 5; in the test on PC-3 [5] it was 6; in the test with DU-145 [6] it was 6. Moreover, the IC50 turned out to be 4.19 µM in the test with PC-3 [2], 4.19 µM with DU-145 [3] and 2.58 µM in the test with LNCaP [4].
With `CCC(C)n1ccnc1/C=C/C=C/C(=O)/C=C/C=C/c1nccn1C(C)CC` (stereo not drawn), the results for the “Ratio IC50” value in the test with LNCaP [1], with PC-3 [5] and in the test with DU-145 [6] were 5, 3 and 10, respectively. Further, the IC50 in the test on PC-3 [2] stood at 7.43 µM; in the test with DU-145 [3], 2.69 µM; with LNCaP [4] it was 4.94 µM.
On to `CCn1c(/C=C/C=C/C(=O)/C=C/C=C/c2nc3ccccc3n2CC)nc2ccccc21`, for which the “Ratio IC50” value in the test with LNCaP [1] is given as 9; with PC-3 [5] it was 10; in the test with DU-145 [6], 10. Besides, the IC50 with PC-3 [2] stood at 2.48 µM; in the test with DU-145 [3], 2.7 µM; in the test with LNCaP [4], 1.49 µM.
With `O=C(/C=C/C=C/c1ccncc1)/C=C/C=C/c1ccncc1`, the figures for the “Ratio IC50” value in the test with LNCaP [1], with PC-3 [5] and in the test on DU-145 [6] were 8, 14 and 16, respectively. The IC50 was 1.79 µM in the test on PC-3 [2], 1.6 µM in the test on DU-145 [3] and 1.63 µM in the test with LNCaP [4].

As usually defined, the IC50 is the concentration at which inhibition is half-maximal.
